Measurements: article PMC2896288 (Journal of molecular biology, 2010)

Legend:
[1] = target: human Bcl-xL (residues 1-209), c-myc tagged (human) (UniProt Q07817); experiment: fluorescence polarisation
[2] = target: human Mcl-1 (residues 172-327), c-myc tagged (human) (UniProt Q07820); experiment: fluorescence polarisation
[3] = target: human Bcl-xL (residues 1-209) (Homo sapiens, UniProt Q07817); experiment: Fluorescence polarization competition binding assay, Bcl-xL; conditions: FP competition binding assay
[4] = target: human Mcl-1 (residues 172-327) (Homo sapiens, UniProt Q07820); experiment: Fluorescence polarization competition binding assay, Mcl-1; conditions: FP competition binding assay
How it was run: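 c-myc-tagged human Mcl-1 (172-327) from E. coli BL21(DE3), TEV-cleaved from MBP, at 50 nM. Serially diluted unlabelled 23-residue peptides are premixed with Mcl-1 first. FITC-Bim-BH3 (10 nM) is then added and mixed overnight at 37 °C, returned to room temperature and anisotropy read. Buffer: phosphate, pH 7.8. Ki from complete competitive binding model fitting five parameters, Bim Kd fixed 1 nM; unlabelled Bim-BH3 reference; ≥2 experiments, SD.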

Bcl-xL = Bcl-xL (Homo sapiens, UniProt Q07817); experiment: Yeast surface display binding, soluble Bcl-xL; conditions: yeast cells displaying the peptide titrated with soluble Bcl-xL
How it was run: (§1)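 EBY100 yeast displaying the BH3 peptide as Aga2p fusion with C-terminal FLAG tag, incubated with c-myc-tagged pro-survival protein. Expression is read by anti-FLAG/FITC and binding by anti-c-myc/PE. Cells are gated by forward scatter on a FACScan flow cytometer, typically 10,000 events analysed.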

Mcl-1 = Mcl-1 (Homo sapiens, UniProt Q07820); experiment: Yeast surface display binding, soluble Mcl-1; conditions: yeast cells displaying the peptide titrated with soluble Mcl-1
How it was run: as §1

[5] = target: T1, human Bcl-w (residues 1-164), c-myc tagged (human), Q92843; experiment: SEC; conditions: remark: other sources report otherwise
T1 chain: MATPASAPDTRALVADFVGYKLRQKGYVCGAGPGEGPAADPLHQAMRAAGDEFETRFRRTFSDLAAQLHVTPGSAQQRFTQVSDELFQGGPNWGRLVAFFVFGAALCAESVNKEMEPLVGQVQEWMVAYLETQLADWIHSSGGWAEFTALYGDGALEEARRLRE

Chain of human Mcl-1 (residues 172-327), c-myc tagged (human) (Q07820 172-327): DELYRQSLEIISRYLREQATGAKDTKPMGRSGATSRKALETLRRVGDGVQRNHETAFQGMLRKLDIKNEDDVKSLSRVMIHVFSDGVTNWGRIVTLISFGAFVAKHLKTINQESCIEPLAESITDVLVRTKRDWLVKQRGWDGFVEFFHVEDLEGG
Chain of Mcl-1 (Q07820 172-327): as above
Chain of human Mcl-1 (residues 172-327) (Q07820 172-327): as above
Chain of human Bcl-xL (residues 1-209) (Q07817 1-209): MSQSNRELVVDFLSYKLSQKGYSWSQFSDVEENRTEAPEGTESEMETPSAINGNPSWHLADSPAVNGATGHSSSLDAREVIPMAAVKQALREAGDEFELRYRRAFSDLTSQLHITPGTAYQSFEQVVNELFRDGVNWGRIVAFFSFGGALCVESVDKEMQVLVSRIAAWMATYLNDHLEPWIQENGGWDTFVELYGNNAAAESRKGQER
Chain of Bcl-xL (Q07817 1-209): as above
Chain of human Bcl-xL (residues 1-209), c-myc tagged (human) (Q07817 1-209): as above

Molecule: Bim-BH3 with a Phe4aVal mutation (synthetic peptide)
- Ki [1]: 30 nM
- Ki [2]: < 0.1 nM

Molecule: CC[C@H](C)[C@H](NC(=O)[C@H](CCCNC(=N)N)NC(=O)[C@H](CCCNC(=N)N)NC(=O)[C@H](CC(C)C)NC(=O)[C@H](CCC(=O)O)NC(=O)[C@H](CCC(N)=O)NC(=O)[C@H](C)NC(=O)[C@@H](NC(=O)[C@H](Cc1c[nH]c2ccccc12)NC(=O)[C@@H](NC(=O)[C@H](CCC(=O)O)NC(=O)[C@@H]1CCCN1C(=O)[C@H](CCCNC(=N)N)NC(C)=O)[C@@H](C)CC)[C@@H](C)CC)C(=O)NCC(=O)N[C@@H](CC(=O)O)C(=O)N[C@@H](CCC(=O)O)C(=O)N[C@H](C(=O)N[C@@H](CC(N)=O)C(=O)N[C@@H](C)C(=O)N[C@@H](Cc1ccc(O)cc1)C(=O)N[C@@H](Cc1ccc(O)cc1)C(=O)N[C@@H](C)C(=O)N[C@@H](CCCNC(=N)N)C(N)=O)C(C)C [Phe4aVal mutation in Bim-BH3]
- reduction of affinity for Bcl-xL relative to Bim-BH3 [3]: ~30 fold
- increase of affinity for Mcl-1 relative to Bim-BH3 [4]: more than 10 fold

Molecule: Bim-BH3: peptide derived from the BH3 region of human Bim; N-acetylated, C-amidated 23-mer in solution assays
- dissociation constant, yeast-displayed peptide, Bcl-xL (Bcl-xL): low nanomolar range
- dissociation constant, yeast-displayed peptide, Mcl-1 (Mcl-1): low nanomolar range

Molecule: unlabeled Bim-BH3 peptide (23-residue synthetic peptide)
- Ki [2]: 2 nM

B1: human Bcl-w (residues 1-164), c-myc tagged, Q92843 1-164 (domain or fragment)
chain: MATPASAPDTRALVADFVGYKLRQKGYVCGAGPGEGPAADPLHQAMRAAGDEFETRFRRTFSDLAAQLHVTPGSAQQRFTQVSDELFQGGPNWGRLVAFFVFGAALCAESVNKEMEPLVGQVQEWMVAYLETQLADWIHSSGGWAEFTALYGDGALEEARRLRE
- oligomeric fraction [5]: 58%
